EBI2 antag = blocks human EBI2 receptor beta-arrestin signaling; inhibition, % at 5 µM; 0.81% of 360,000 active; P32249; EBI2 beta-arrestin recruitment, luminescence, 7a,25-OHC stimulated; in the data active = inhibition above about 38%;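 note: enzyme fragment complementation signal reports receptor beta-arrestin coupling in cells; 0% = agonist plus DMSO wells and 100% = wells without agonist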
Target sequence (P32249 whole entry, looked up, the tested form may be a part): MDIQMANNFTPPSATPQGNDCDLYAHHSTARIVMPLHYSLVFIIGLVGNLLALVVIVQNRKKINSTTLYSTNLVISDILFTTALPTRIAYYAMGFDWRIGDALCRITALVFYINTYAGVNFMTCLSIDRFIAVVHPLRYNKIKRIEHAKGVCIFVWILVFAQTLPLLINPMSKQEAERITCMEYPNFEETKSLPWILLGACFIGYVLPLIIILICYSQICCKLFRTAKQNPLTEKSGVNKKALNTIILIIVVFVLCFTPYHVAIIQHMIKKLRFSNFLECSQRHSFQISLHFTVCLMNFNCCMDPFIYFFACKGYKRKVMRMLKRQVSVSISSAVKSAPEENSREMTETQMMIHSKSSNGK
SENP1 FRET inh = SENP1 (human) catalytic domain inhibition; Q9P0U3; recombinant SENP1 catalytic domain, CyPet-SUMO1-YPet FRET cleavage; inhibition, % at 10 µM; 0.21% of 360,000 active;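 active = inhibition at least 30% at 10 µM, raw YFP signal under a set limit, fluorescence ratio 0.5 to 1.5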;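 note: 0% = enzyme with DMSO and 100% = no enzyme wells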
Target sequence (Q9P0U3 419-644 limits assumed): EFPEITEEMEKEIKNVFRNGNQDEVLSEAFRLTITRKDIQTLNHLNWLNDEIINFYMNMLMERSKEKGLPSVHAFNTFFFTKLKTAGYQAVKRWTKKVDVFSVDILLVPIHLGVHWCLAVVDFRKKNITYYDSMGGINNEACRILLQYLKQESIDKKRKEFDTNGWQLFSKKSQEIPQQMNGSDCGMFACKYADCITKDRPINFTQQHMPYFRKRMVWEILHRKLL
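System: Recombinant human SENP1 catalytic domain, His6-tagged | Incubation: Enzyme reaction for 50 min at room temperature, dark | Medium: Tris pH 8 with BME, BSA, NP40 and catalase | Also added: 25 nM SUMO1 FRET substrate | Compound: 10 µM single point, 0.5% DMSO | Measured by: FRET fluorescence in CFP and YFP emission channels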
GRIN3A LBD mod = modulates the human NR3A ligand-binding domain; Tm shift relative to glycine control, % at 25 µM; AID 1259313; 2.5% of 340,000 active; NR3A LBD differential scanning fluorimetry, Tm shift; 0% = protein alone, 100% = glycine-bound protein;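 active = melting temperature shift of at least 10% of the positive control shift, at one fixed dose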
MPTP inh = permeability transition pore inhibition; isolated mouse mitochondria, Ca2+ swelling absorbance, 30 min; inhibition, % at 10 µM; 1.4% of 360,000 active; AID 602449;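 active = inhibition of 50% or more, scaled per plate between neutral and stimulator controls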;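 note: 0% = DMSO wells given calcium and 100% = 1 mM EGTA wells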
Rh123 counter = mitochondrial membrane potential, counter-screen | shares compounds with MPTP inh | isolated mitochondria, Rhodamine 123 fluorescence | inhibition, % at 10 µM | 78% of 5,000 active | AID 624504; in the data active = inhibition above about 22%;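 note: 0% = DMSO vehicle and 100% = positive control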
MPTP swell DR = dose response confirmation of mitochondrial permeability transition pore inhibitors; shares compounds with MPTP inh; isolated mitochondria swelling, absorbance; IC50, µM; 58% of 780 active; in the data active = IC50 below about 20 µM
MPTP counter DR = MPTP inhibitor counter-screen activity, dose response. shares compounds with MPTP inh. isolated mitochondria counterscreen, fluorescence read-out. IC50, µM. 49% of 780 active. AID 651564; in the data active = IC50 below about 80 µM
An asterisk follows results filed as active. Rows were chosen to be rich in hits. Some 4.4% of all compounds tested hit in one or more screens of this group.

`O=C(c1ccc(-n2cncn2)c([N+](=O)[O-])c1)N1CCN(S(=O)(=O)c2ccccc2Br)CC1` gave EBI2 antag 13.6, SENP1 FRET inh 1.4, GRIN3A LBD mod 0.9 and MPTP inh -0.9.
COc1cc(OC)cc(-c2sc3ccc(OC)cc3c2-c2ccc(O)cc2)c1 was read as EBI2 antag -4.1, SENP1 FRET inh 0.0, GRIN3A LBD mod 7.0 and MPTP inh 0.3.
CC(=O)c1ccc(N2CCN(C(=O)COc3ccc4c(c3)CCC4)CC2)cc1 was read as EBI2 antag 33.6, SENP1 FRET inh 1.0, GRIN3A LBD mod -0.4 and MPTP inh 1.4.
Screening c1csc(-c2nc3c4ccccc4c4ccccc4c3[nH]2)c1 returned EBI2 antag 36.6, SENP1 FRET inh 1.8, GRIN3A LBD mod 27.8*, MPTP inh 72.1* and Rh123 counter 47.8*.
`COc1ccccc1CNc1nc(NCc2ccccc2F)c2sccc2n1` gave EBI2 antag -23.5, SENP1 FRET inh 2.1, MPTP inh 101.2* and Rh123 counter 103.9*.
Screening COc1cc2c(cc1OC)CN(C1CC(=O)N(c3c(C)cccc3C)C1=O)CC2 (stereo not drawn) returned EBI2 antag 5.0, SENP1 FRET inh -0.1, GRIN3A LBD mod -9.7 and MPTP inh 1.8.
`COc1cc(C(O)c2nc(-c3cc4ccccc4o3)cs2)ccc1F` (stereo not drawn) gave EBI2 antag -1.2, SENP1 FRET inh 0.2, MPTP inh 59.2* and Rh123 counter 80.2*.
For COc1ccc(-c2csc(N(CCc3ccc(OC)c(OC)c3)C(=O)COc3ccccc3)n2)cc1 the results were EBI2 antag 29.4, SENP1 FRET inh 1.8, GRIN3A LBD mod -0.2 and MPTP inh 3.4.
For CCOC(=O)N1CCC(Nc2c(Nc3cccc(CC)c3)c(=O)c2=O)CC1 the results were EBI2 antag 8.0, SENP1 FRET inh -11.4, GRIN3A LBD mod -3.4, MPTP inh 88.6* and Rh123 counter 72.1*.
COc1ccc(Cl)cc1S(=O)(=O)N(C)CC(=O)NCc1ccc2c(c1)OCO2 was read as EBI2 antag -3.7, SENP1 FRET inh 0.6, GRIN3A LBD mod -3.1 and MPTP inh 0.3.
`Cc1cc(C)n2nc(CNS(=O)(=O)c3ccc(CC(C)C)cc3)nc2n1` gave EBI2 antag -0.3, SENP1 FRET inh 1.7, GRIN3A LBD mod -1.0 and MPTP inh 1.9.
For CC(C)(C)N(Cc1ccccc1)C(=O)COC(=O)CNC(=O)c1ccco1 the results were EBI2 antag -11.4, SENP1 FRET inh -0.1, GRIN3A LBD mod 0.8 and MPTP inh -0.2.
`Cc1cc(=O)oc2cc(O)cc(OCc3ccccc3)c12` gave EBI2 antag 0.9, SENP1 FRET inh -95.2, GRIN3A LBD mod 1.3, MPTP inh 77.8* and Rh123 counter 97.7*.
For CC(C)c1nnc(NC(=O)CCC(=O)NCc2cccs2)s1 the results were EBI2 antag -1.4, SENP1 FRET inh 1.4, GRIN3A LBD mod -1.7 and MPTP inh -0.9.
For COc1ccc(NC(=O)NC2(C)CCS(=O)(=O)C2)cc1 (stereo not drawn) the results were EBI2 antag -6.2, SENP1 FRET inh 2.2, GRIN3A LBD mod 0.8 and MPTP inh -2.8.
COc1ccc(OC)c(NC(=O)Nc2ccc(Cl)cc2)c1 was read as EBI2 antag -0.1, SENP1 FRET inh 3.3, GRIN3A LBD mod 27.9*, MPTP inh 91.0* and Rh123 counter 68.9*.
COc1ccc(CCNc2nc(C)nc3c2oc2ccccc23)cc1OC was read as EBI2 antag -16.1, SENP1 FRET inh -1.8, GRIN3A LBD mod -1.0, MPTP inh 71.1* and Rh123 counter 91.2*.
Cc1ccc(C(=O)NCCc2ccncc2)cc1 was read as EBI2 antag -1.1, SENP1 FRET inh -0.4, GRIN3A LBD mod 2.9 and MPTP inh -1.8.
Screening Cc1ccc(C(=O)OC(C)C(=O)NC2CCCCC2C)cc1S(=O)(=O)N1CCCCC1 (stereo not drawn) returned EBI2 antag 10.4, SENP1 FRET inh -1.2, GRIN3A LBD mod 0.9 and MPTP inh 0.3.
For Cc1ccc2oc(-c3ccc(NC(=O)CC(C)C)cc3)nc2c1 the results were EBI2 antag 16.0, SENP1 FRET inh -0.2, GRIN3A LBD mod -26.8 and MPTP inh 5.6.
`Cc1cc(Cl)ccc1OCC(=O)Nc1ccccc1NS(=O)(=O)c1cccs1` gave EBI2 antag 7.3, SENP1 FRET inh 2.0, GRIN3A LBD mod 14.3*, MPTP inh 51.8* and Rh123 counter 78.0*.
For Cc1c(N=Nc2c(-c3ccc([N+](=O)[O-])cc3)[nH]n(C(N)=S)c2=O)cccc1[N+](=O)[O-] the results were EBI2 antag 2.0, SENP1 FRET inh 3.6, GRIN3A LBD mod 24.9*, MPTP inh 95.5* and Rh123 counter 67.4*.
For CCNC(=O)Nc1cc(S(=O)(=O)Nc2ccc(OC)cc2)ccc1N1CCOCC1 the results were EBI2 antag -11.8, SENP1 FRET inh 3.5, GRIN3A LBD mod 0.3, MPTP inh 94.1* and Rh123 counter 93.4*.
`Cc1ccc(/C=C2/SC(=S)N(CCC(=O)N3CCN(C)CC3)C2=O)cc1` gave EBI2 antag 1.3, SENP1 FRET inh 1.3, GRIN3A LBD mod 1.9, MPTP inh 78.6*, Rh123 counter 5.1, MPTP swell DR >100 and MPTP counter DR >80.
For O=C(N/N=C/c1cc(Cl)cc([N+](=O)[O-])c1O)c1ccccc1NS(=O)(=O)c1cccs1 the results were EBI2 antag 14.0, SENP1 FRET inh 16.3, GRIN3A LBD mod 5.5, MPTP inh 83.7* and Rh123 counter 26.1*.
For O=C(Nc1cc(C(F)(F)F)ccc1Cl)C(Sc1nnc(-c2cccs2)o1)c1ccccc1 (stereo not drawn) the results were EBI2 antag 0.4, SENP1 FRET inh -2.7, GRIN3A LBD mod 2.7 and MPTP inh 11.4.
For O=C(NC1CCCC1)c1sc(=S)n2c1[nH]c(=O)c1ccccc12 the results were EBI2 antag 1.4, SENP1 FRET inh 0.8, GRIN3A LBD mod -9.3, MPTP inh 87.4* and Rh123 counter 97.4*.
For O=C(CN1c2ccccc2Sc2ccccc21)NNC(=S)Nc1ccc(Cl)cc1Cl the results were EBI2 antag 4.0, SENP1 FRET inh 1.7, GRIN3A LBD mod 21.4*, MPTP inh 82.9* and Rh123 counter 76.6*.
For COc1ccccc1NC(=O)C1CCCN(S(=O)(=O)c2ccc3[nH]c(=O)ccc3c2)C1 (stereo not drawn) the results were EBI2 antag -0.7, SENP1 FRET inh 1.5, GRIN3A LBD mod -1.0 and MPTP inh -1.7.
For O=C(CSc1cccc(C(F)(F)F)c1)N1CCN(S(=O)(=O)c2ccccc2)CC1 the results were EBI2 antag 15.9, SENP1 FRET inh 4.3, GRIN3A LBD mod -2.1 and MPTP inh 6.6.

Bioassay records as filed in PubChem.
